What was measured:
[1] = target: Glycogen synthase kinase-3 beta (Homo sapiens) (UniProt P49841); assay: Inhibition of wild-type human full length GSK3B (M1 to T433 residues) expressed in mammalian expression system assessed as remaining activity at 1 uM by Kinomescan method relative to control
In short: (§1)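 KINOMEscan competition binding panel run with inhibitor at 1 μM; read-out is remaining kinase activity (percent of control).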

[2] = target: T1, Tyrosine-protein kinase JAK3 (Homo sapiens, UniProt P52333); assay: Binding affinity to wild-type human partial length JAK3 JH1 catalytic domain (I781 to S1124 residues) expressed in mammalian expression system measured after 1 hr by competitive binding assay
T1 sequence (P52333 whole entry): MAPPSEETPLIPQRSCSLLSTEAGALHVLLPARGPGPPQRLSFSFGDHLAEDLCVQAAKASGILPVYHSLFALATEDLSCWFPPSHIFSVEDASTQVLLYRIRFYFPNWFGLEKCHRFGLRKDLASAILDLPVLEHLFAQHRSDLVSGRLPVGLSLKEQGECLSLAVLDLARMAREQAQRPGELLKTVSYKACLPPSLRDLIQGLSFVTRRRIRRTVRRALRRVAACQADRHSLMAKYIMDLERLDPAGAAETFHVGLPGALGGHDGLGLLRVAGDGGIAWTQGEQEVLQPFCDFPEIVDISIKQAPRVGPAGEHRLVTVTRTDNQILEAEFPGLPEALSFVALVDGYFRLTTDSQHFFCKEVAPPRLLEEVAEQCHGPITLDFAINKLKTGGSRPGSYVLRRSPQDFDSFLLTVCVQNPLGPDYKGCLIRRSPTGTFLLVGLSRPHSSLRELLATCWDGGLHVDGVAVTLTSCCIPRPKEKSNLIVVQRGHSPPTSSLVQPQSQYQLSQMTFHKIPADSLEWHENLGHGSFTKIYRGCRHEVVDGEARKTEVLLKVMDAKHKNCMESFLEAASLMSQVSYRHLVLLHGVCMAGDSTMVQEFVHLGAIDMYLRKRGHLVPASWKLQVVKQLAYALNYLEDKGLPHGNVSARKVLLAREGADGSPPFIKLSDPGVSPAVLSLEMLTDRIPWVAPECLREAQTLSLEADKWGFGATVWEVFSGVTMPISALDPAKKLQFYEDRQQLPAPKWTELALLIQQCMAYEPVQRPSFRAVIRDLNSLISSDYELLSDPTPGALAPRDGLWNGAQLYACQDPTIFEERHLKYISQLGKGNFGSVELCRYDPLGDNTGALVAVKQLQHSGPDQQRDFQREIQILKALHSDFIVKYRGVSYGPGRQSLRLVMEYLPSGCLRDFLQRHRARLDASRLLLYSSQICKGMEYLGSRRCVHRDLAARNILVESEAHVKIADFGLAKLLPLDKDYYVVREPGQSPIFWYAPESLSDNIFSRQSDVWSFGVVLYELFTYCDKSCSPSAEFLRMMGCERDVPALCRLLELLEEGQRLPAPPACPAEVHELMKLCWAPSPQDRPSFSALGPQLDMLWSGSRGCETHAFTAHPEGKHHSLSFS

[3] = target: Homeodomain-interacting protein kinase 2 (Homo sapiens, UniProt Q9H2X6); assay: Binding affinity to wild-type human partial length HIPK2 (M153 to S564 residues) expressed in mammalian expression system measured after 1 hr by competitive binding assay
Homeodomain-interacting protein kinase 2, sequence (Q9H2X6 whole entry, the tested form may be a part): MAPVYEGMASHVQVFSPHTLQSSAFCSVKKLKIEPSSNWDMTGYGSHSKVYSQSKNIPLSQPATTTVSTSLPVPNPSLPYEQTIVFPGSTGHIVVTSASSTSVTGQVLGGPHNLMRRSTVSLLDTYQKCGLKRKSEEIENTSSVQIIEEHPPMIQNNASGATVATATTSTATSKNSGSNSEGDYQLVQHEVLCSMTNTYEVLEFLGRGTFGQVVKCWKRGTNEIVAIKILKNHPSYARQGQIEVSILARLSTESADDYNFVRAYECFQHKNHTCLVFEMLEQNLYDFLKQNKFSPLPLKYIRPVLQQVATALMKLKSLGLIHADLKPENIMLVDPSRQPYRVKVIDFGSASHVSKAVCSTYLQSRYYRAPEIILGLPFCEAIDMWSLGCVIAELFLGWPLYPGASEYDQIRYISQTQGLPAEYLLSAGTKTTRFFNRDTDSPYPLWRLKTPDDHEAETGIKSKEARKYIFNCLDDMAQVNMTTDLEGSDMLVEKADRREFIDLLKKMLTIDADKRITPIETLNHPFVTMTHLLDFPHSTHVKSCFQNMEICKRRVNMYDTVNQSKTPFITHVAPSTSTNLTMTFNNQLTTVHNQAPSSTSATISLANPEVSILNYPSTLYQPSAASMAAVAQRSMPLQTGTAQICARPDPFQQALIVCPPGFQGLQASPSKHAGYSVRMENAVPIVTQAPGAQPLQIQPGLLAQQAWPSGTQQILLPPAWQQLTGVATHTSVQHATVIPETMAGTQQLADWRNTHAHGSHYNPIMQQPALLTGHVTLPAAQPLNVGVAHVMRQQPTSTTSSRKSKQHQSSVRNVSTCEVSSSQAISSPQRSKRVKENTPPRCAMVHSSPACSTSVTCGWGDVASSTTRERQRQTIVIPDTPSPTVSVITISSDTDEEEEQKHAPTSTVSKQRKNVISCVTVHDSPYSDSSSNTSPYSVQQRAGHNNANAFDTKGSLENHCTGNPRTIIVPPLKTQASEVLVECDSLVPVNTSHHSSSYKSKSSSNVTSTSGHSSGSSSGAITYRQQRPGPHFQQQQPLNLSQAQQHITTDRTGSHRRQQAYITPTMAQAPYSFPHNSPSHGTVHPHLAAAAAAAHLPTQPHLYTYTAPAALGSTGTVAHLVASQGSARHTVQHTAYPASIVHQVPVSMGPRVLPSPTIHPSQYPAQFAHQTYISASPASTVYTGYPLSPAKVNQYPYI

[4] = target: T2, Serine/threonine-protein kinase haspin (Homo sapiens, UniProt Q8TF76); assay: Binding affinity to wild-type human partial length HASPIN (I452 to K798 residues) expressed in mammalian expression system measured after 1 hr by competitive binding assay
T2 sequence (Q8TF76 whole entry): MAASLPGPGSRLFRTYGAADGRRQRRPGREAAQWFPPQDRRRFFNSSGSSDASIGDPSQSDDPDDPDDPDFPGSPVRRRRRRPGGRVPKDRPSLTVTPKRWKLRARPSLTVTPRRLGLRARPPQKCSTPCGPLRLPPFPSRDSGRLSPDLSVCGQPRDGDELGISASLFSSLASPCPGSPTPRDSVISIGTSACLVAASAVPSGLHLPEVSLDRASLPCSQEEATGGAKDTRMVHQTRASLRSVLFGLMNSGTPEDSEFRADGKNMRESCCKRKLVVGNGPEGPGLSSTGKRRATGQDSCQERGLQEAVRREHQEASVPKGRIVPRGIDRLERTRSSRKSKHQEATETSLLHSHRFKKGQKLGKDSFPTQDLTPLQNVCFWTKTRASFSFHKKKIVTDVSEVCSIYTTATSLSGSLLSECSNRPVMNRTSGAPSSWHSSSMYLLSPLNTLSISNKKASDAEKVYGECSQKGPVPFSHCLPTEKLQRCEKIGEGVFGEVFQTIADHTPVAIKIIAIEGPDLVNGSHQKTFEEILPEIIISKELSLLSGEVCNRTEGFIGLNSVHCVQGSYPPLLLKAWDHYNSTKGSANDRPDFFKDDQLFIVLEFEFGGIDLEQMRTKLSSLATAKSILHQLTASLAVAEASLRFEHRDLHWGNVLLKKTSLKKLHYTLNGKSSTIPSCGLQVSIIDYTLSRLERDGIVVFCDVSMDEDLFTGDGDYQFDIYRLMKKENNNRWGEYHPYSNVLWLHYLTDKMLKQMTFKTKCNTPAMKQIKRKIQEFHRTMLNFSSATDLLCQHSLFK

[5] = target: Cyclin-dependent kinase 2 (Homo sapiens) (UniProt P24941); assay: Inhibition of wild-type human full length CDK2 (M1 to L298 residues) expressed in bacterial expression system assessed as remaining activity at 1 uM by Kinomescan method relative to control; in short: as §1
[6] = target: MAP kinase-interacting serine/threonine-protein kinase 2 (Homo sapiens, UniProt Q9HBH9); assay: Binding affinity to wild-type human partial length MKNK2 (G63 to S388 residues) expressed in mammalian expression system measured after 1 hr by competitive binding assay
MAP kinase-interacting serine/threonine-protein kinase 2, sequence (Q9HBH9 whole entry, the tested form may be a part): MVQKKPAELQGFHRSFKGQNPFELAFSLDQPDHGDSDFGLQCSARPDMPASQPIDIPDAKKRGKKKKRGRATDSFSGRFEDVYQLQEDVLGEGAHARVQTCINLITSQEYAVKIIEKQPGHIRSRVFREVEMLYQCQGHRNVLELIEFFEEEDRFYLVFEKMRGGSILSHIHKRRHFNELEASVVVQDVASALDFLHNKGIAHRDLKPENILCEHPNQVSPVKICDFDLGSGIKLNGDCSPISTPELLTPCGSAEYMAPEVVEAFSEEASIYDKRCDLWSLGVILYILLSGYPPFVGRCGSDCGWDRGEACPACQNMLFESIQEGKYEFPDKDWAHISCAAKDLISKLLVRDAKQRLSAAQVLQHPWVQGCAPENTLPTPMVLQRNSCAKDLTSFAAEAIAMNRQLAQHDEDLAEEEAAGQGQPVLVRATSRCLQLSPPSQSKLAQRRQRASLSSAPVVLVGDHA

Glycogen synthase kinase-3 beta (Homo sapiens), sequence (P49841 whole entry, looked up, the tested form may be a part): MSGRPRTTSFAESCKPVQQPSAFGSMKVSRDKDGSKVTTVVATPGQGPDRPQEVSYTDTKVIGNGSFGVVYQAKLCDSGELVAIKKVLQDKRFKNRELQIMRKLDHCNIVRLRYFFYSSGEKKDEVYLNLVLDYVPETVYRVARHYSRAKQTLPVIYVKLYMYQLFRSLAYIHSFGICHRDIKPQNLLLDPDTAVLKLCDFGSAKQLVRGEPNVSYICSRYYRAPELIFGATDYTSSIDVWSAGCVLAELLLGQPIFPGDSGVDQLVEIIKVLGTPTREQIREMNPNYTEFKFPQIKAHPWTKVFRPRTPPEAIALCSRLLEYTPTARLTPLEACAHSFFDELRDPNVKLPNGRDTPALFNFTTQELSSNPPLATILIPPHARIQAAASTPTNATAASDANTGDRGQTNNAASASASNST

CN(C)c1nccc(-c2cnn3ncccc23)n1
Activity [1]: 94% | Kd [2]: 1.8 µM | Kd [3]: 1.2 µM | Kd [4]: 0.015 µM | Activity [5]: 100% | Kd [6]: 1.8 µM
